The values that follow come from ChEMBL document CHEMBL1132321, “Nucleosides and nucleotides. 185. Synthesis and biological activities of 4'alpha-C-branched-chain sugar pyrimidine nucleosides” (J Med Chem, 1999).

Molecules are shown by their SMILES.

The subject of assay [1] is KB. Nature of the assay: Cytotoxicity against KB cells. Type of assay: functional, cell-based. Conditions: Homo sapiens.
The test system of assay [2] is L1210. Nature of the assay: Cytotoxicity against L1210 cells. Type of assay: functional, cell-based. Conditions: Mus musculus.
The test system of assay [3] is Human immunodeficiency virus 1. Nature of the assay: (§1) Antiviral activity against Human immunodeficiency virus type-1. Type of assay: functional, organism-based. In short, it runs like this: (§2)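 Cell-protection read-out: HSV-1 Kos strain on MRC-5 cells, HSV-2 G strain on MRC-5 cells, HIV-1 IIIb strain on MT-4 cells. Cells infected at MOI 0.02, then immediately plated with serial compound dilutions. After 4 days of incubation at 36 °C, viable cells were counted by MTT. […].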

In assay [4] the test system is Human alphaherpesvirus 2. Nature of the assay: Antiviral activity against Herpes simplex virus type-2 (HSV-2). The format is functional, organism-based. In short, it runs like this:
as §2

Assay [5] deals with Human alphaherpesvirus 1. Nature of the assay: Antiviral activity against Herpes simplex virus type-1 (HSV-1). Type of assay: functional, organism-based. In short, it runs like this:
as §2

Assay [6] relates to Human immunodeficiency virus 1. Described as §1.

The IC50 is the midpoint of a concentration-inhibition curve. Take `N#C[C@]1(CO)O[C@@H](n2ccc(=O)[nH]c2=O)[C@H](O)[C@@H]1O`: the IC50 in assay [1] and in assay [2] was > 350 µM in each case.
For orientation: EC50 means the midpoint of the concentration-response curve. Consider `CC[C@]1(CO)O[C@@H](n2ccc(N)nc2=O)C[C@@H]1O`, for which the EC50 is 0.013 µM in assay [3], > 350 µM in assay [4] and > 350 µM in assay [5]. The IC50 was 0.77 µM in assay [3]; > 350 µM in assay [4]; > 350 µM in assay [5]; > 350 µM in assay [1]; 55 µM in assay [2].
With `C#C[C@]1(CO)O[C@@H](n2ccc(N)nc2=O)C[C@@H]1O`, the EC50 was 0.0022 µM in assay [3], > 350 µM in assay [4] and 200 µM in assay [5]. For the same molecule, the IC50 in assay [3] was 0.16 µM; in assay [4], > 350 µM; in assay [5], > 350 µM.
As for `Nc1nc2c(ncn2COCCO)c(=O)[nH]1` [ACYCLOVIR], the concentration for a half-maximal effect (EC50) in assay [4] turned out to be 1.1 µM; in assay [5] it was 0.36 µM. In addition, the IC50 in assay [4] and in assay [5] was > 350 µM throughout.
Regarding `C#C[C@]1(CO)O[C@@H](n2ccc(N)nc2=O)[C@H](O)[C@@H]1O`, the IC50 in assay [1] and in assay [2] was > 350 µM each time.
Take `N#C[C@]1(CO)O[C@@H](n2ccc(N)nc2=O)[C@H](O)[C@@H]1O`: the IC50 in assay [1] and in assay [2] was > 350 µM throughout.
Take `C[C@]1(CO)O[C@@H](n2ccc(N)nc2=O)C[C@@H]1O`: the values for the half-maximal effective concentration (EC50) in assay [3], in assay [4] and in assay [5] were 0.062 µM, 0.58 µM and 3.1 µM, respectively. For the same molecule, the IC50 in assay [3] was 0.062 µM; in assay [4] it was 260 µM; in assay [5], 260 µM; in assay [1], > 350 µM; in assay [2] it was 0.16 µM.
As to `C=C[C@]1(CO)O[C@@H](n2ccc(N)nc2=O)C[C@@H]1O`, the EC50 in assay [3] is 0.0086 µM; in assay [4], > 350 µM; in assay [5] it was > 350 µM. The IC50 in assay [3] was 0.18 µM; in assay [4], > 350 µM; in assay [5] it was > 350 µM; in assay [1], > 350 µM; in assay [2], 21 µM.
Take `Nc1ccn([C@H]2C[C@H](O)[C@@](/C=C/Cl)(CO)O2)c(=O)n1`: the EC50 in assay [3] is 2.1 µM; in assay [4], > 350 µM; in assay [5], > 350 µM. Besides, the IC50 in assay [3] was 4.6 µM; in assay [4], > 350 µM; in assay [5] it was > 350 µM; in assay [1], > 350 µM; in assay [2], 200 µM.
As for `C#C[C@]1(CO)O[C@@H](n2ccc(=O)[nH]c2=O)[C@H](O)[C@@H]1O`, the IC50 in assay [1] and in assay [2] was > 350 µM throughout.
In the case of `Cc1cn([C@H]2C[C@H](N=[N+]=[N-])[C@@H](CO)O2)c(=O)[nH]c1=O` [ZIDOVUDINE], in assay [3], 3.2 µM corresponded to half-maximal inhibition (IC50). For the same molecule, a half-maximal effect in assay [6] (EC50) was put at 0.0041 µM.
For `N#C[C@]1(CO)O[C@@H](n2ccc(N)nc2=O)C[C@@H]1O`, the EC50 in assay [3] amounted to 0.0012 µM; in assay [4], 21 µM; in assay [5], 3.6 µM. Also, the IC50 in assay [3] is 0.17 µM; in assay [4], > 350 µM; in assay [5] it was > 350 µM; in assay [1], > 350 µM; in assay [2], 0.33 µM.
